A selection: hits, their analogues and other compounds. The true share with any hit is near 2.5%.
ADAM10 inh: inhibitors of human ADAM10; recombinant ADAM10, EDANS/DABCYL FRET peptide cleavage, 3 h; inhibition, % at 7 µM; 370,000 compounds, 0.62% hits; AID 720582;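 active = inhibition above a per-campaign cutoff equal to the mean of compounds falling between control-based bounds plus 3 SD, cut at about 20% in these data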
Target sequence (O14672 214-748 limits assumed): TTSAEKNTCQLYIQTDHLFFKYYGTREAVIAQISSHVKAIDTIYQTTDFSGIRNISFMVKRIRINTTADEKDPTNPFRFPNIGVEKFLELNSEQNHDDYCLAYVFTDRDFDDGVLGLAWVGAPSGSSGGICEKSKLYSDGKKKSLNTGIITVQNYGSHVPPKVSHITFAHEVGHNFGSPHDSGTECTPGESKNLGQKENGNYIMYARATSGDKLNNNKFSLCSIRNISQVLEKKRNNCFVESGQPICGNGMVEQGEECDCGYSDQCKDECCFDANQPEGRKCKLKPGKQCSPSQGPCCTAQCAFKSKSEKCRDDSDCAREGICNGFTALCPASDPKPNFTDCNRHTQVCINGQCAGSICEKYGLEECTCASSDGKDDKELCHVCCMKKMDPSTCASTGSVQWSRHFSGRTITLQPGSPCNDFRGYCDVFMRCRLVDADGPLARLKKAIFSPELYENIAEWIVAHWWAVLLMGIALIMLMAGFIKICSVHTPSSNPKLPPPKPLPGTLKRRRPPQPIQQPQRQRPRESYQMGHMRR
NR2E3 ag-1: activates human photoreceptor nuclear receptor NR2E3; GST-NR2E3/biotin-RetCOR TR-FRET, 1536-well; AID 2300; 320,000 compounds, 0.12% hits; inhibition of corepressor binding, % at 4.78 µM;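 active = percent inhibition above the cutoff of mean plus 3 SD of all tested compounds, set per screening campaign, cut at about 20% in these data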
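Assay system: NR2E3–RetCOR corepressor complex. Quantity: 1.35 nM GST-NR2E3. Buffer or medium: pH 7.5 Tris-based buffer. Reagent: biotinylated RetCOR corepressor at 7 nM final. Schedule: 5 h at 4 °C. Detection: TR-FRET, emission read at 617 and 671 nm. Replicates: one well per compound, singlicate testing.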
ADAM17 inh: ADAM17 inhibition, QFRET primary screen | 370,000 compounds, 0.83% hits | recombinant ADAM17, EDANS/DABCYL FRET peptide cleavage | inhibition, % at 6.95 µM | P78536;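 active = inhibition above the mean of compounds lying between control limits plus 3 SD, set per campaign, cut at about 8.5% in these data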
JMJD2C inh: blocks human GASC-1 demethylase activity; Q9H3R0; GST-JMJD2C(1-420) H3K9me3 demethylation, DELFIA europium; inhibition, % at 2.35 µM; 330,000 compounds, 0.069% hits;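 active = more than half of a compound's replicate wells show inhibition beyond 50%, single wells judged on their own value; inconclusive = some, but no more than half, of replicates pass 50% inhibition; inactive = no replicate passes 50% inhibition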;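 note: signal counts dimethyl H3K9 product captured on neutravidin plate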
NR2E3 ag-2: agonists of human NR2E3 nuclear receptor; inhibition of corepressor binding, % at 3.98 µM; CHO-S Gal4-NCOR/VP16-NR2E3 two-hybrid, luciferase; 360,000 compounds, 0.35% hits; AID 602229; Q9Y5X4;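 active = inhibition above the mean of all tested compounds plus 3 SD, cut at about 70% in these data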;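 note: higher means lower luciferase signal from less NR2E3 corepressor binding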
proKLK7 act: activates the human kallikrein-7 zymogen | purified proKLK7, EDANS-DABCYL substrate fluorescence; 100% is mature enzyme control, 0% vehicle | P49862 | activation, % at 7 µM | 370,000 compounds, 0.9% hits | AID 652039;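 active = activation above the mean of all tested compounds plus 3 SD, computed per campaign excluding outliers beyond control limits, cut at about 13% in these data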
ADAM10 ctr: ADAM10 inhibition, counter-screen for ADAM17 exosite hits; AID 743256; 2,900 compounds, 47% hits; shares compounds with ADAM17 inh; inhibition, % at 6.95 µM; recombinant ADAM10, EDANS/DABCYL FRET peptide cleavage, 3 h;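 active = mean inhibition over the triplicate runs exceeds the activity threshold set in the earlier primary screen, cut at about 20% in these data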
ADAM17 confirm: confirmation of inhibitors of human ADAM17 | shares compounds with ADAM17 inh | recombinant ADAM17, EDANS/DABCYL QFRET peptide cleavage | inhibition, % at 6.95 µM | 2,900 compounds, 65% hits;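 active = mean inhibition across replicates above the hit cutoff set in the primary screen, cut at about 8.5% in these data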
Large screens that a line does not name were inactive (follow-up assays come after a bar, where shown).

O=C(Nc1ccc(S(=O)(=O)N2CCCC2)cc1)Nc1ccc(F)cc1F	none
O=S(=O)(c1ccc(F)cc1)N(CCO)CC(O)Cn1c2ccccc2c2ccccc21 (stereo not drawn)	ADAM17 inh 9.0 | ADAM10 ctr inactive | ADAM17 confirm inactive
COc1ccc(C2CCC3(CCC(=O)N3CCOC(=O)NCc3ccc(Cl)cc3)CC2)cc1 (stereo not drawn)	none (no result: NR2E3 ag-1, JMJD2C inh, NR2E3 ag-2)
CCN(CC)C(=O)CC[C@H]1CC[C@]2(CCCN(c3ccccc3)C2)O1	none (no result: NR2E3 ag-1, JMJD2C inh, NR2E3 ag-2)
CCNc1ccc2noc3c2c1C(=O)c1ccccc1-3	ADAM17 inh 9.0 | ADAM10 ctr inactive | ADAM17 confirm inactive
CCCCN1c2ccccc2N(CCCO)c2cc(C)nnc21	ADAM17 inh 9.8 | ADAM10 ctr inactive | ADAM17 confirm inactive
COc1ccc(NC(=O)c2cccc(N3C(=O)C4C5CCC(C5)C4C3=O)c2)cc1 (stereo not drawn)	ADAM17 inh 11 | ADAM10 ctr inactive | ADAM17 confirm inactive
COc1ccc(S[C@]2(C(=O)N(C)C)CC(=O)N(c3ccc(Cl)cc3)[C@@H]2c2ccc(OC)cc2)cc1	none (no result: NR2E3 ag-1, JMJD2C inh, NR2E3 ag-2)
CCOC(=O)CC1(C)Oc2ccccc2N1S(=O)(=O)c1ccc(C)cc1 (stereo not drawn)	ADAM17 inh 9.9 (no result: NR2E3 ag-1, JMJD2C inh, NR2E3 ag-2) | ADAM10 ctr inactive | ADAM17 confirm inactive
CC1CCN(S(=O)(=O)c2ccc3c(c2)C(Cl)(Cl)C(=O)N3)CC1	none (no result: NR2E3 ag-1, JMJD2C inh)
COc1cccc(CNC(=O)CSc2nnc3c(n2)[nH]c2ccccc23)c1	none
O=C(Cn1c(=O)sc2ccccc21)Nc1ccc(S(=O)(=O)N2CCCCC2)cc1	ADAM17 inh 8.8, JMJD2C inh inconclusive | ADAM10 ctr 30 | ADAM17 confirm 17
Cc1ccc(C(=O)Nc2ccc(CC(=O)O)cc2)o1	none
Cc1cccc(NCC(=O)NNC(=S)Nc2ccccc2)c1	ADAM17 inh 11.6 | ADAM10 ctr inactive | ADAM17 confirm inactive
O=C(NCc1cccs1)c1cc(-c2ccccc2)nn1CC1CC(c2cccc([N+](=O)[O-])c2)=NO1 (stereo not drawn)	ADAM17 inh 11 | ADAM10 ctr 27 | ADAM17 confirm 13
Cc1ccc(-n2c(SCC(=O)NNC(=S)Nc3ccccc3)nc3ccccc3c2=O)cc1	ADAM17 inh 11.7 | ADAM10 ctr 36.7 | ADAM17 confirm 11.2
O=S(=O)(NCCc1ccc(F)cc1)c1cc(C(F)(F)F)ccc1Br	ADAM17 inh 9.9 (no result: NR2E3 ag-1, JMJD2C inh) | ADAM10 ctr 22 | ADAM17 confirm 11
Cc1cnn(CCC(=O)NNC(=S)Nc2ccccc2)c1	ADAM17 inh 11.9 | ADAM10 ctr inactive | ADAM17 confirm inactive
CN(C)CC(O)CN1C(=O)NC(C)(C)C1=O (stereo not drawn)	none
CC1CCN(C2=NC(=O)N(c3ccc(Br)cc3)C(=O)C2)CC1	none (no result: NR2E3 ag-1, JMJD2C inh, NR2E3 ag-2)
CC(C)[C@@H](C(=O)N[C@@H](C(=O)O)c1ccccc1)N1C(=O)N2CCc3c([nH]c4ccccc34)[C@@]2(C)C1=O	none
C/C(=N\Nc1nc(-c2cc(C)ccc2C)cs1)c1cc2c(ccc3ccccc32)oc1=O	none
COc1ccc2c(c1OC)CN1CCc3cc4c(cc3[C@@H]1[C@@H]2O)OCO4	none (no result: ADAM10 inh, ADAM17 inh, proKLK7 act)
CCOC(=O)c1cc2c(c(-c3cccc(C#Cc4ccc(OC)c(OC)c4)c3)n1)[C@@H](CCO)N(S(=O)C(C)(C)C)C2 (stereo partly drawn)	ADAM17 inh 8.8 (no result: NR2E3 ag-1, JMJD2C inh) | ADAM10 ctr inactive | ADAM17 confirm 10.3
CN1CC(c2ccc(C#N)cc2)C2(COc3ccccc3C2=O)C12C(=O)Nc1ccccc12 (stereo not drawn)	none
O=[N+]([O-])c1ccc(Cl)c(C2Nc3cccc4cccc(c34)N2)c1	ADAM10 inh 32, ADAM17 inh 11 | ADAM10 ctr inactive | ADAM17 confirm 10
COc1cc(C(F)(F)F)ccc1C(=O)NCCc1ccco1	none

Bioassay records: PubChem BioAssay, several laboratories
